Most compounds without a hit are left out; they make up all but 4.1% or so of the library.
UPR XBP1 act = activators of adaptive XBP1 UPR arm, primary screen, cell-based, CHO-XBP1 luciferase reporter, luminescence, uHTS | IRE1-XBP1 UPR activation; percent of tunicamycin response, DMSO as zero | activation, % at 20 µM | hit rate 0.33% among 330,000 | AID 463104, 2010;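 active means versus positive control, 20 µM dose yields 30% or more activation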
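Material: CHO cell line with stable XBP1 luciferase reporter; buffer or medium: F12 medium containing 10% fetal bovine serum; compound: single point, 20 µM final compound, 1% DMSO; incubation: 6 h treatment, 37 °C; measured by: glow luminescence from Steady-Glo reagent; evaluation: activation, % of tunicamycin; control set: tunicamycin high, DMSO low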
UBC13 polyUb = UBC13 polyubiquitin chain formation inhibitors, primary screen, biochemical, TR-FRET, uHTS | hit rate 0.47% among 330,000 | inhibition, % at 20 µM; in the data active means inhibition above about 45%, passing the limit was not always enough
Mdm2 MdmX PPI = inhibitors of human Mdm2-MdmX association, primary screen, cell-based, luminescence, split luciferase, SaOS-2, uHTS; Protein Mdm4 (Homo sapiens) + E3 ubiquitin-protein ligase Mdm2 (Homo sapiens), …; SaOS-2 split-luciferase Mdm2/MdmX complementation; inhibition, % at 8 µM; hit rate 3% among 330,000; AID 485346, 2010;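 active means inhibition of at least 50% at 8 µM in the primary screen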
Apaf-1 inh = inhibitors of human Apaf-1 apoptosome, primary screen, biochemical, DEVD-Rh110 fluorescence, uHTS; Apoptotic protease-activating factor 1 (Homo sapiens), O14727; reconstituted apoptosome caspase-3 activity; inhibition, % at 20 µM; hit rate 0.71% among 330,000; AID 489030, 2010; active means inhibition of at least 40% at 20 µM
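Material: reconstituted apoptosome with Apaf-1, cytochrome c, caspase-9, procaspase-3, dATP. Technique: Rh110 fluorescence intensity. Buffer or medium: pH 7.5 Hepes buffer with CHAPS, BSA, DTT. Times: 30 min plus 50 min, RT.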
CHOP UPR activ = activators of apoptotic CHOP UPR arm, primary screen, cell-based, CHO-CHOP luciferase reporter, luminescence, uHTS; UPR activation; percent of tunicamycin response over DMSO baseline; activation, % at 10 µM; hit rate 0.34% among 330,000;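 active means at 10 µM dose, activation of 40% or more, normalized to positive control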
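assay system = CHO CHOP reporter cells | amount = 500 CHO-CHOP cells per well | buffer or medium = F12 with 10% FBS | incubation = 16-18 h cell attachment, then 6 h compound exposure, 37 °C | detection = luminescence read with Steady-Glo | read-out = percent activation relative to tunicamycin control | controls = tunicamycin high control, DMSO low control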
Casp3 UBC13 ctr = CASP3 inhibitor validation, counterassay for project on UBE2N polyubiquitination blockers, biochemical, one dose | Recombinant caspase-3, Caspase-Glo 3/7 luminescence, 60 min | hit rate 4% among 1,400 | inhibition, % at 20 µM | shares compounds with UBC13 polyUb;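 active means mean inhibition across replicates above about 26%, limit read from the data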
UBC13 conf = UBC13 polyubiquitination inhibitors, single-point retest, confirmation, biochemical, TR-FRET, single concentration; hit rate 68% among 1,400; inhibition, % at 10 µM; shares compounds with UBC13 polyUb; in the data active means inhibition above about 45%
Mdm2 MdmX conf = Mdm2-MdmX complex disruptors, retested hits, confirmation, luminescence, single concentration. AID 489028, 2010. Mdm2-MdmX binding, luminescent assay. hit rate 55% among 10,000. inhibition, % at 8 µM. shares compounds with Mdm2 MdmX PPI; in the data active means inhibition above about 40%
FLuc counter = full-length luciferase signal inhibition, confirmation, counter-screen for Mdm2/MdmX interaction inhibitor project, cell-based, single concentration, SaOS-2. inhibition, % at 8 µM. shares compounds with Mdm2 MdmX PPI. AID 504607, 2011. hit rate 77% among 6,200. SaOS-2 full-length luciferase counterscreen, luminescence;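 active means mean inhibition at 8 µM reaching about 37%, which flags the compound as non-specific, limit read from the data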;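 further: p53-null SaOS-2 cells with luciferase driven by a doxycycline-inducible promoter; compound on cells about two nights before reading with doxycycline added after day one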
A number is an active result; . = inactive; ? = inconclusive; / = no result shown.

SMILES	UPR XBP1 act	UBC13 polyUb	Mdm2 MdmX PPI	Apaf-1 inh	CHOP UPR activ	Casp3 UBC13 ctr	UBC13 conf	Mdm2 MdmX conf	FLuc counter
NC1=NC(=O)/C(=C/c2cn(Cc3ccccc3)c3ccccc23)S1	.	.	.	.	.	/	/	/	/
Cc1ccc(O)c(CNCCNCc2cc(C)ccc2O)c1	.	50	73	.	.	.	52	52	.
CC[C@@H](C)[C@H](CN[C@H](CNC)C(C)C)NC[C@@H](C)c1ccc(CC(C)C)cc1	.	89	98	.	.	.	72	100	52
Oc1[nH]c2ccccc2c1N=Nc1nc2ccccc2s1	.	.	.	.	.	/	/	/	/
CN(C)S(=O)(=O)NC(=O)C1=C(N2CCCC2)COC1=O	.	.	.	.	.	/	/	/	/
CCN(C(=O)c1cc2c(=O)[nH]c3ccc(C)cc3c2s1)c1ccccc1F	.	.	.	.	.	/	/	/	/
CCN1CCN(Cc2ccc(NC(=O)c3cc(NC(=O)c4cc(C)on4)cc(OC)c3)cc2C(F)(F)F)CC1	.	52	91	.	.	.	.	.	46
COc1ccc(Cn2cc3c(-c4ccc(F)cc4)nnc-3c3cc(OC)c(OC)cc32)cc1	.	87	100	.	.	.	.	96	68
Cc1ccc2oc(-c3cc(NC(=O)c4ncn[nH]4)ccc3O)nc2c1	.	.	.	.	.	/	/	/	/
COc1ccccc1Nc1nc(-c2ccccc2)nc2ccccc12	.	.	.	.	.	/	/	/	/
Cc1ccc(-n2nc3c(N4CCC(C(=O)NCCc5ccco5)CC4)nnc(C)c3c2C)cc1	.	.	.	.	.	/	/	/	/
Cc1ccc2nc(/N=C(\N)NC(=O)NC3CCCCC3)nc(C)c2c1	.	49	65	.	.	.	68	46	57
COc1ccccc1NC(=O)c1c(N=Cc2c(O)ccc3ccccc23)cnn1C	.	58	52	.	.	.	66	.	/
CCN1CCN(Cc2ccc(NC(=O)c3cc(NC(=O)c4cnn(-c5ccccc5)c4N)cc(OC)c3)cc2C(F)(F)F)CC1	.	79	53	.	.	.	50	.	/
COc1ccc(CNC(=O)COC(=O)c2cc(C)nc3ccccc23)cc1	.	.	.	.	.	/	/	/	/
CC(=O)c1c(C)[nH]c(C(=O)Nc2nc(-c3ccc(Cl)cc3)cs2)c1C	.	.	.	.	.	/	/	/	/
Cc1cc(C)c2sc(N(CCCN(C)C)C(=O)c3ccc(S(=O)(=O)N4CCc5ccccc5C4)cc3)nc2c1	.	87	99	.	.	.	112	99	42
CCN(CC)Cc1cc2[nH]c3c4ccc(Cl)cc4ncc3c2cc1OC	.	67	54	.	.	.	.	.	/
Nc1nc2ccccc2n1CCOc1ccc(Br)cc1	.	.	.	.	.	/	/	/	/
O=C(NCc1ccccc1Cl)C1CCN(C(=O)c2ccco2)CC1	.	.	.	.	.	/	/	/	/
O=C(CCC(=O)N1CCOc2ccc(Cl)cc21)NCCCN1CCC(Cc2ccccc2)CC1	.	92	83	.	.	.	92	50	95
CCN(Cc1ccccc1)S(=O)(=O)c1ccc(C(=O)N(CCCN(C)C)c2nc3cc4c(cc3s2)OCO4)cc1	.	64	73	.	.	.	104	.	/
O[C@@H](c1cc(C(F)(F)F)nc2c(C(F)(F)F)cccc12)[C@H]1CCCCN1	.	64	99	52	.	.	.	78	47
Cc1ccc(-n2nnnc2-c2nc3ccccc3s2)cc1	.	.	.	.	.	/	/	/	/
COc1ccc(-c2sc3ccc(OC)cc3c2C#Cc2cncn2C)cc1	.	48	54	.	.	.	.	.	/
SMILES	UPR XBP1 act	UBC13 polyUb	Mdm2 MdmX PPI	Apaf-1 inh	CHOP UPR activ	Casp3 UBC13 ctr	UBC13 conf	Mdm2 MdmX conf	FLuc counter
c1cc2c(cc1C1CCCCC1)c1c3n2CCCNC3CCC1 (stereo unspecified)	.	64	98	.	.	.	72	48	.
Cc1ccc(OCCCC(=O)NNC(=O)c2ccccn2)cc1	.	56	52	.	.	.	.	44	45
COCCN=c1scc(-c2ccccc2)n1/N=C/c1c[nH]c2ccccc12	.	.	.	.	.	/	/	/	/
Cc1ccc(-c2nnc3c(C(F)(F)F)nc4ccccc4n23)cc1	.	52	54	.	.	.	?	.	/
Cc1cccc2sc(N(CCN3CCOCC3)C(=O)CCS(=O)(=O)c3ccccc3)nc12	.	59	69	.	.	.	79	46	68
Cc1ccc(C)c(N2CCN(CCCNC(=O)CCC(=O)N3CCOc4ccc(Cl)cc43)CC2)c1	.	60	78	.	.	.	80	43	56
CCOc1ccc(-n2c(SCC(=O)Nc3ccc(CC)cc3)nc3n[nH]c(C)c3c2=N)cc1	.	.	.	.	.	/	/	/	/
CC(=O)Nc1sc2c(c1-c1nc3ccccc3s1)CCN(C(C)C)C2	.	60	100	.	.	.	.	69	60
CCCCN(CC)CCCNC(=O)c1cc2c(=O)n(CC)c3ccccc3c2s1	.	50	79	.	.	.	62	60	55
CCOC(=O)c1sc(NC(=S)NC(=O)c2ccccc2Cl)c(C(=O)OCC)c1C	.	.	.	.	.	/	/	/	/
N#Cc1ccccc1Cn1cc(/C=N/Nc2ccc([N+](=O)[O-])cn2)c2ccccc21	.	.	.	.	.	/	/	/	/
